Results reported in ChEMBL document CHEMBL1806443, “Novel imidazo[4,5-b]pyridine and triaza-benzo[c]fluorene derivatives: synthesis, antiproliferative activity and DNA binding studies” (Eur J Med Chem, 2011).
Activity calls are given as the source filed them. No cut-off for these calls is given here.

Legend:
SW-620 = experiment: Cell cycle arrest in human SW620 cells assessed as accumulation at G1 phase at 1 uM after 48 hrs by propidium iodide staining based flow cytometeric analysis (reference value: 52.7 +/- 0.9%); type: functional
HEp-2 = experiment: Cytostatic activity against human Hep2 cells at 1 to 10 uM after 72 hrs by MTT assay; type: functional, cell-based
How it was run: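 Monolayers in DMEM with 10% FBS, 2 mM L-glutamine, penicillin and streptomycin (37 °C, 5% CO2) were seeded at 3000–6000 cells/well on day 0. Five 10-fold dilutions (0.01–100 µM) were added, followed by 72-h incubation and MTT read-out. Absorbances were converted to percentage growth by the NIH formulae. Each point was run in quadruplicate in three experiments; ANOVA with Tukey test.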

MIA PaCa-2 [1] = experiment: Cell cycle arrest in human MIAPaCa2 cells assessed as accumulation at G1 phase at 5 uM after 48 hrs by propidium iodide staining based flow cytometeric analysis (reference value: 65.2 +/- 1.9%); type: functional
Nucleic Acid = experiment: Binding affinity to calf thymus DNA assessed as change in melting temperature at compound to polynucleotide ratio of 0.2 by UV-VIS spectroscopic analysis; type: nucleic-acid assay; settings: Bos taurus
How it was run: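 ct-DNA alone or with compound at set r = [compound]/[polynucleotide], in cacodylate buffer pH 7.0, I = 0.05 mol dm^-3. Absorbance at 260 nm followed against temperature, ligand absorbance subtracted, curves normalized. Tm is the transition midpoint, from the first-derivative maximum or by tangent method. ΔTm = Tm(complex) − Tm(free DNA), mean of ≥2 runs, error ±0.5 °C.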

HeLa = experiment: Antiproliferative activity against human HeLa cells after 72 hrs by MTT assay; type: functional, cell-based; settings: Homo sapiens, HeLa, 72 h
How it was run: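 Monolayer cells in DMEM with 10% FBS, 2 mM L-glutamine, penicillin and streptomycin at 37 °C, 5% CO2. Seeded at 3000-6000 cells/well by doubling time on day 0. Five 10-fold dilutions (0.01–100 µM) were added and incubated 72 h. MTT read-out, converted to percentage growth. IC50 by linear regression between bracketing concentrations. Quadruplicate points, three independent experiments, ANOVA/Tukey p<0.05.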

MIA PaCa-2 [2] = experiment: Cell cycle arrest in human MIAPaCa2 cells assessed as accumulation at G2/M phase at 5 uM after 48 hrs by propidium iodide staining based flow cytometeric analysis (reference value: 14.3 +/- 1.8%); type: functional

Q: Which results are given for `Cl.c1cnc2nc3ccc4ccc(C5=NCCN5)cc4n3c2c1`?
A: Activity (SW-620): 35.1%; Activity (HEp-2): Active; Activity (MIA PaCa-2 [1]): 42.4%; ΔTm (Nucleic Acid): 5.1 °C; IC50 (HeLa): 410 nM; Activity (MIA PaCa-2 [2]): 20.8%
